Results on 50 molecules are retold here after ChEMBL document CHEMBL1833913, “Structure-activity relationship study of pyridazine derivatives as glutamate transporter EAAT2 activators” (Bioorg Med Chem Lett, 2011).

The test system of experiment [1] is Astrocyte. The experiment is described as follows: Increase of EAAT2 expression in mouse primary astrocytes at 10 uM after 24 hrs by Western blot analysis relative to control. The format is functional. An outline of the steps:
(§1)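 PA-EAAT2 cells (primary astrocyte line stably expressing EAAT2 mRNA) were incubated with compound at 10 μM for 4 h or 24 h. Cells were then harvested and EAAT2 protein measured by Western blot. Results are given as fold increase over DMSO control.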
Background: In western blotting, separated proteins are transferred to a membrane and probed.

Experiment [2] concerns Astrocyte. The experiment is described as follows: Increase of EAAT2 expression in mouse primary astrocytes at 10 uM after 4 hrs by Western blot analysis relative to control. It is filed as functional. An outline of the steps: as §1
Experiment [3] concerns Astrocyte. As to the kind of experiment: Increase of EAAT2 expression in mouse primary astrocytes after 24 hrs by Western blot analysis relative to beta-actin protein expression. The format is functional, cell-based. The gist of the method:
(§2)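 PA-EAAT2 cells (primary astrocyte line stably expressing EAAT2 mRNA) were exposed for 24 h to a 6-point series (0.1, 0.3, 1.0, 5.0, 10.0, 30.0 μM). EAAT2 protein was measured by Western blot and normalised separately to β-actin or GAPDH. Fold increase and EC50 were derived from the dose-response. Values are means of four separate experiments.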

Experiment [4] deals with Astrocyte. The experiment is described as follows: Increase of EAAT2 expression in mouse primary astrocytes at 1 uM after 24 hrs by Western blot analysis relative to beta-actin protein expression. It is filed as functional. An outline of the steps:
as §2

Experiment [5] relates to Astrocyte. As to the kind of experiment: Increase of EAAT2 expression in mouse primary astrocytes at 1 uM after 24 hrs by Western blot analysis relative to GAPDH protein expression. The format is functional. An outline of the steps: as §2
Experiment [6] relates to Astrocyte. The experiment is described as follows: Increase of EAAT2 expression in mouse primary astrocytes at 10 uM after 24 hrs by Western blot analysis relative to beta-actin protein expression. The format is functional. The gist of the method:
as §2

Experiment [7] concerns Astrocyte. The experiment is described as follows: Increase of EAAT2 expression in mouse primary astrocytes at 10 uM after 24 hrs by Western blot analysis relative to GAPDH protein expression. The format is functional. The gist of the method: as §2
The subject of experiment [8] is Astrocyte. The experiment is described as follows: Increase of EAAT2 expression in mouse primary astrocytes after 24 hrs by Western blot analysis relative to GAPDH protein expression. The format is functional, cell-based. The gist of the method: as §2

Activity calls are given as the source filed them. The rule behind the calls is not given here.

For the molecule `Cc1ccccc1CSc1ccc(-c2ccccn2)cn1`, in the experiment on Astrocyte [1], the “fold change (FC)” value was “inactive”. Further, the “fold change (FC)” value in the experiment on Astrocyte [2] was found to be 1.3.
The matching figures for `Cc1ccc(CSc2ccc(-c3ccccn3)nn2)cc1`: 2.6 and 2.1.
For `Fc1cccc(Cl)c1CSc1ccc(-c2ccncc2)nn1`, the “fold change (FC)” value with Astrocyte [1] was found to be 1.9. Moreover, the “fold change (FC)” value in the experiment on Astrocyte [2] was “inactive”.
As to `c1ccc(CSc2ccc(-c3ccccn3)nn2)cc1`, the “fold change (FC)” value in the experiment with Astrocyte [1] turned out to be 3; in the experiment on Astrocyte [2], 1.3.
With `Oc1ccc(-c2ccccn2)nn1`, the “fold change (FC)” value in the experiment on Astrocyte [1] is 1.6; in the experiment on Astrocyte [2] it was 1.5.
Take `Cc1ccccc1COc1ccc(-c2ccccn2)nn1`: the “fold change (FC)” value was 2.5 in the experiment with Astrocyte [1] and 2 in the experiment on Astrocyte [2].
As to `Fc1ccc(CSc2ccc(-c3ccccn3)nn2)cc1`, the “fold change (FC)” value in the experiment on Astrocyte [1] came out at 2.6; in the experiment on Astrocyte [2] it was 2.5.
Regarding `Fc1cccc(Cl)c1CSc1ccc(-c2ccccn2)nn1`, in the experiment with Astrocyte [1], the “fold change (FC)” value amounted to 2. Further, in the experiment on Astrocyte [2], the “fold change (FC)” value was “inactive”.
On to `Cc1ccccc1CCSc1ccc(-c2ccccn2)nn1`, for which the “fold change (FC)” value worked out at 2.8 in the experiment with Astrocyte [1] and 1.2 in the experiment on Astrocyte [2].
Usually EC50 stands for the concentration at which the effect is half-maximal. High values mean a need for much substance, low ones an effect from little substance. Turning to `CC(Sc1ccc(-c2ccccn2)nn1)c1c(F)cccc1Cl` (stereo not drawn), the 50% effective concentration (EC50) in the experiment on Astrocyte [3] was found to be 3900 nM; in the experiment on Astrocyte [8] it was 2400 nM. Also, the “fold change (FC)” value in the experiment with Astrocyte [1] amounted to 5.5; with Astrocyte [4], 1.5; in the experiment with Astrocyte [5], 1.8; in the experiment with Astrocyte [6] it was 5.5; with Astrocyte [7], 5.2; in the experiment with Astrocyte [2], 1.7.
Regarding `Fc1ccc(CSc2ccc(-c3ccccn3)nn2)c(Cl)c1`, the “fold change (FC)” value in the experiment with Astrocyte [1] worked out at 1.7; with Astrocyte [2], 1.6.
In the case of `Fc1ccc(CSc2ccc(-c3ccccn3)nn2)c(F)c1`, the EC50 in the experiment on Astrocyte [3] and in the experiment with Astrocyte [8] was 2600 nM each time. Moreover, the “fold change (FC)” value in the experiment on Astrocyte [1] came to 3.8; in the experiment with Astrocyte [4], 1; in the experiment with Astrocyte [5], 1; in the experiment on Astrocyte [6], 3.8; in the experiment on Astrocyte [7], 3.7; in the experiment on Astrocyte [2], 2.4.
Regarding `Cc1ccccc1CSc1ccc(-c2cccnc2)nn1`, the “fold change (FC)” value in the experiment on Astrocyte [1] is “inactive”. Further, the “fold change (FC)” value with Astrocyte [2] worked out at 1.5.
In the same order, the values of `Fc1cc(F)c(CSc2ccc(-c3ccccn3)nn2)c(F)c1` are 2.4 and 1.6.
In the same order, the values of `Clc1ccccc1CSc1ccc(-c2cccnc2)nn1` are 1.2 and 1.2.
`Clc1cccc(CSc2ccc(-c3ccccn3)nn2)c1`: the concentration giving a half-maximal response (EC50) came out at 1700 nM in the experiment with Astrocyte [3] and 500 nM in the experiment with Astrocyte [8]. The “fold change (FC)” value with Astrocyte [1] came out at 4.1; in the experiment with Astrocyte [4], 4; in the experiment with Astrocyte [5] it was 4.2; in the experiment on Astrocyte [6], 4.1; in the experiment with Astrocyte [7], 3.8; in the experiment on Astrocyte [2], 2.1.
With `Clc1ccc(CSc2ccc(-c3ccccn3)nn2)c(Cl)c1`, the “fold change (FC)” value in the experiment with Astrocyte [1] was “inactive”. The “fold change (FC)” value with Astrocyte [2] is on record as 1.8.
The matching figures for `Fc1ccccc1CSc1ccc(-c2ccccn2)nn1`: 3.1 and 2.2.
Consider `Cc1ccc(CSc2ccc(-c3ccncc3)nn2)cc1`, for which the “fold change (FC)” value in the experiment on Astrocyte [1] is 2.4; in the experiment with Astrocyte [2], 1.3.
Regarding `Clc1ccc(Cl)c(CSc2ccc(-c3ccccn3)nn2)c1`, the “fold change (FC)” value in the experiment on Astrocyte [1] is 2.5; in the experiment on Astrocyte [2] it was 1.4.
In the same order, the values of `CCCNC(=O)c1ccc(-c2ccccn2)nn1` are 1.2 and “inactive”.
With `Fc1cccc(Cl)c1CCOc1ccc(-c2ccccn2)nn1`, the “fold change (FC)” value in the experiment with Astrocyte [1] stood at 3.1; in the experiment on Astrocyte [2], 2.2.
Take `Clc1cccc(Cl)c1CSc1ccc(-c2ccccn2)nn1`: the EC50 with Astrocyte [3] and in the experiment with Astrocyte [8] was 500 nM in each case. Besides, the “fold change (FC)” value in the experiment on Astrocyte [1] was 3.9; with Astrocyte [4] it was 3; in the experiment with Astrocyte [5], 3.5; in the experiment with Astrocyte [6] it was 3.9; in the experiment on Astrocyte [7] it was 3.5; in the experiment on Astrocyte [2] it was 1.5.
As to `Cc1ccc(-c2ccc(SCc3c(F)cccc3Cl)nn2)cc1`, the “fold change (FC)” value is 2.3 with Astrocyte [1] and 1.2 in the experiment on Astrocyte [2].
The matching figures for `Clc1cccc(CSc2ccc(-c3ccccn3)nn2)c1Cl`: 2.4 and “inactive”.
With `c1ccc(CSc2ccc(-c3ccccn3)cc2)cc1`, the results for the “fold change (FC)” value in the experiment with Astrocyte [1] and with Astrocyte [2] were 1.1 and 1.2, respectively.
The matching figures for `Fc1cccc(F)c1CSc1ccc(-c2ccccn2)nn1`: 2.2 and 2.1.
For the molecule `Cc1ccccc1CSc1ccc(-c2ccccn2)nn1`, the 50% effective concentration (EC50) with Astrocyte [3] came to 2600 nM; in the experiment with Astrocyte [8], 1800 nM. In addition, the “fold change (FC)” value in the experiment on Astrocyte [1] is reported as 3.5; in the experiment with Astrocyte [4], 1; with Astrocyte [5], 1; in the experiment with Astrocyte [6], 3.5; in the experiment with Astrocyte [7], 3.1; with Astrocyte [2] it was 1.7.
For `Cc1cccc(C)c1COc1ccc(-c2ccccn2)nn1`, the “fold change (FC)” value with Astrocyte [1] stood at 3.2; with Astrocyte [2], 2.1.
Consider `Clc1ccccc1CCSc1ccc(-c2ccccn2)nn1`, for which the EC50 stood at 4700 nM in the experiment with Astrocyte [3] and 5100 nM in the experiment on Astrocyte [8]. The “fold change (FC)” value with Astrocyte [1] is 4.8; in the experiment with Astrocyte [4], 1; with Astrocyte [5] it was 1; in the experiment with Astrocyte [6], 4.8; with Astrocyte [7] it was 4.5; with Astrocyte [2], 1.7.
On to `CC(Oc1ccc(-c2ccccn2)nn1)c1c(F)cccc1Cl` (stereo not drawn), for which the “fold change (FC)” value in the experiment with Astrocyte [1] is 3; with Astrocyte [2], 1.6.
Regarding `c1ccc(-c2ccc(SC3CCCc4ccccc43)nn2)nc1` (stereo not drawn), the values for the concentration giving a half-maximal response (EC50) in the experiment on Astrocyte [3] and with Astrocyte [8] were 1900 nM and 1700 nM, respectively. For the same molecule, the “fold change (FC)” value in the experiment on Astrocyte [1] was determined as 5.3; in the experiment with Astrocyte [4], 2.4; in the experiment on Astrocyte [5], 2.8; in the experiment with Astrocyte [6], 5.3; in the experiment with Astrocyte [7], 4.5. For the same molecule, the “fold change (FC)” value in the experiment with Astrocyte [2] is “inactive”.
Take `Cc1ccccc1COc1ccc(-c2ccccn2)nc1`: the “fold change (FC)” value in the experiment on Astrocyte [1] was “inactive”. Moreover, in the experiment with Astrocyte [2], the “fold change (FC)” value was determined as 1.5.
Turning to `Fc1ccc(Sc2ccc(-c3ccccn3)nn2)c(Cl)c1`, the figures for the “fold change (FC)” value in the experiment with Astrocyte [1] and in the experiment on Astrocyte [2] were 2.5 and 1.3, respectively.
Consider `Cc1cccc(CSc2ccc(-c3ccccn3)nn2)c1`, for which the “fold change (FC)” value in the experiment with Astrocyte [1] was found to be 2.8; in the experiment on Astrocyte [2], 2.
In the same order, the values of `O=S(=O)(Cc1ccccc1Cl)c1ccc(-c2ccccn2)nn1` are “inactive” and 1.6.
In the same order, the values of `Cc1ccccc1CNc1ccc(-c2ccccn2)nn1` are 2.6 and 1.7.
On to `Clc1ccccc1CSc1ccc(-c2ccccn2)nn1`, for which the EC50 with Astrocyte [3] came to 3300 nM; with Astrocyte [8], 3200 nM. Further, the “fold change (FC)” value turned out to be 4 in the experiment with Astrocyte [1]; 1.1 in the experiment on Astrocyte [4]; 1.6 with Astrocyte [5]; 4 in the experiment on Astrocyte [6]; 4.5 with Astrocyte [7]; 2.1 in the experiment on Astrocyte [2].
Take `Fc1cccc(Cl)c1CSc1ccc(-c2cccnc2)nn1`: the “fold change (FC)” value with Astrocyte [1] came out at 2.3. For the same molecule, the “fold change (FC)” value with Astrocyte [2] was “inactive”.
`Sc1ccc(-c2ccccn2)nn1`: the “fold change (FC)” value in the experiment with Astrocyte [1] is on record as 2. Besides, the “fold change (FC)” value with Astrocyte [2] is “inactive”.
Take `Cc1ccccc1CS(=O)(=O)c1ccc(-c2ccccn2)nn1`: the “fold change (FC)” value worked out at 1.1 with Astrocyte [1] and 2.3 in the experiment with Astrocyte [2].
The matching figures for `Fc1ccc(COc2ccc(-c3ccccn3)nn2)c(F)c1`: 2.3 and “inactive”.
In the same order, the values of `CCSc1ccc(-c2ccccn2)nn1` are 1.9 and 1.6.
The matching figures for `Cc1ccccc1CSc1ccc(-c2ccccc2)nn1`: 2 and 1.1.
As for `Cc1ccc(Sc2ccc(-c3ccccn3)nn2)c(C)c1`, the “fold change (FC)” value with Astrocyte [1] came out at 2.2; with Astrocyte [2], 1.2.
As to `Cc1ccc(COc2ccc(-c3ccccn3)nn2)c(C)c1`, the “fold change (FC)” value in the experiment with Astrocyte [1] came to 2. For the same molecule, in the experiment on Astrocyte [2], the “fold change (FC)” value was “inactive”.
The matching figures for `Fc1cccc(Cl)c1COc1ccc(-c2ccccn2)nn1`: 2.9 and 1.1.
Turning to `Cc1ccccc1CNC(=O)c1ccc(-c2ccccn2)nn1`, the “fold change (FC)” value with Astrocyte [1] came out at 1.4. Besides, the “fold change (FC)” value with Astrocyte [2] is “inactive”.
In the same order, the values of `O=S(=O)(Cc1c(F)cccc1Cl)c1ccc(-c2ccccn2)nn1` are 2.8 and 1.4.
The matching figures for `Clc1ccccc1CSc1ccc(-c2ccncc2)nn1`: 1.7 and 1.5.
